Hits are enriched below; roughly 1.1% of the tested compounds scored in any of these assays.
CAL PDZ FP-1 = blocks peptide binding to human CAL PDZ domain. Q9HD26. purified CAL PDZ, TMR-peptide fluorescence polarization, 1 h. inhibition, % at 20 µM. actives 0.02% (n = 330,000). AID 504414;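 active = highest replicate inhibition of at least 40%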;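 note: plate controls were DMSO neutral control wells for no effect and unlabeled competitor peptide control wells for full effect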
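Material: tagged CAL PDZ domain; buffer or medium: 25 mM sodium phosphate pH 7.4, 150 mM NaCl, TCEP, IgG, Thesit; compound dosing: single point, 20 µM; schedule: 1 h incubation at room temperature before polarization reading; measured by: FP readout, S and P plane fluorescence; read-out basis: percent inhibition from loss of millipolarization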
miR122 inh = inhibitors of miR-122 in Huh7 cells. Huh7 miR-122 Renilla luciferase sensor, 48 h; neutral wells = 0, positive control = 100. activation (reporter increase), % at 12.5 µM. actives 0.3% (n = 340,000). AID 602342;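 active = mean replicate activation score at least 90 and every replicate individually at or above 90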;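 note: higher luciferase means less miR-122 activity so hits act as miR-122 inhibitors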
Keap1 Nrf2 FP = disrupts human Keap1 binding to Nrf2 peptide; Keap1 Kelch-Nrf2 peptide fluorescence polarization, 1536-well; AID 504523; Q14145; actives 0.15% (n = 340,000); inhibition, % at 9.4 µM; in the data active = inhibition above about 12%;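 note: human Keap1 Kelch domain with fluorescein labeled Nrf2 9mer peptide probe; 0% = neutral control wells and 100% = peptide positive control; higher means more block of Keap1 binding to Nrf2 peptide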
Target sequence (Q14145 whole entry, looked up, the tested form may be a part): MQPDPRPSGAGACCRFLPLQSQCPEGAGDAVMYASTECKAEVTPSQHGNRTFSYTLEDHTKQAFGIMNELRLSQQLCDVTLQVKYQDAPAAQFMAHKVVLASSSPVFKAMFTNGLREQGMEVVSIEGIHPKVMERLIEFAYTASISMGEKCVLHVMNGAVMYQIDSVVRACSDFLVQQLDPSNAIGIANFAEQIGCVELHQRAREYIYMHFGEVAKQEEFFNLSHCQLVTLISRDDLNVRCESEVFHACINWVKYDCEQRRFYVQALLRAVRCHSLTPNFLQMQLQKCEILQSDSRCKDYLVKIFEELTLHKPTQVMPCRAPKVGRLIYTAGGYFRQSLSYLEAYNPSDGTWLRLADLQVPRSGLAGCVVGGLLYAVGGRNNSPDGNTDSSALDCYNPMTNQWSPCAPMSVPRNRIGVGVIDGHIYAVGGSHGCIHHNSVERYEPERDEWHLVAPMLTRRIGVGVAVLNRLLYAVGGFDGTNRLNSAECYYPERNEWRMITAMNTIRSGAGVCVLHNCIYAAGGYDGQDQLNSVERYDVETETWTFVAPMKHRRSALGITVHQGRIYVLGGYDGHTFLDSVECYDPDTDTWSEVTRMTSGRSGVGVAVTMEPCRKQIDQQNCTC
CAL PDZ FP-2 = blocks peptide binding to the human CAL PDZ domain; actives 0.92% (n = 300,000); purified CAL PDZ, TMR-peptide fluorescence polarization, 1 h; Q9HD26; AID 602252; inhibition, % at 24.9 µM;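 active = mean inhibition of at least 30% with at least half of replicates also reaching 30%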;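 note: 0% = DMSO neutral control and 100% = excess unlabeled competitor peptide PRC23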
C-LANA FP = blocks KSHV LANA C-terminal domain binding to DNA | AID 504423 | inhibition, % at 9 µM | MBP-C-LANA/FAM-LBS DNA binding, fluorescence polarization | actives 0.078% (n = 340,000);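 active = highest replicate inhibition at or above 60% at 9 µM, even if other replicates fall short; inactive = all replicates below 60% inhibition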;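 note: 0% = neutral control wells and 100% = 4 µM acridine orange control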
* marks the source's active call; other numbers are inactive results; . = no result given; [ ] = dose if it differs, or a comment.

SMILES	CAL PDZ FP-1	miR122 inh	Keap1 Nrf2 FP	CAL PDZ FP-2	C-LANA FP
Cc1ccc(C)c(NC(=O)CSc2c(C)n[nH]c2C)c1	16	-6	-1	61*	2
CN(C)S(=O)(=O)c1cc(NC(=O)Cn2ccsc2=N)ccc1Cl	0	.	-4	101*	-2
Cc1ccc(S(=O)(=O)Nc2ccc3c(c2)C(=O)N([C@@H](C)CO)C[C@H](C)[C@@H](CN(C)Cc2ccc(C(=O)O)cc2)O3)cc1	.	-3[16.7 µM]	.	.	.
COc1cc([N+](=O)[O-])ccc1NC(=O)NCC1CCN(Cc2ccc(Cl)cc2)CC1	.	-14	0	46*	-2
CCOc1ccc2cc(C3CC(c4ccco4)=NN3S(C)(=O)=O)c(=O)[nH]c2c1 (configuration not stated)	-1	126*	-5	0	1
CNC[C@@H]1Oc2cc(-c3ccncc3)ccc2S(=O)(=O)N([C@H](C)CO)C[C@H]1C	.	-2[16.7 µM]	.	.	.
CC1CC1C(=O)N1CCN(S(=O)(=O)c2cc(C(F)(F)F)cc(C(F)(F)F)c2)CC1 (configuration not stated)	0	1	0	76*	0
C[C@H]1CN([C@@H](C)CO)C(=O)Cc2cc(NC(=O)Nc3ccc(F)cc3)ccc2O[C@@H]1CN(C)C(=O)Nc1cccc2ccccc12	.	-1[16.7 µM]	.	.	.
Cc1ccc(-c2ccc3c(c2)O[C@@H](CN(C)Cc2cncnc2)[C@@H](C)CN([C@@H](C)CO)S3(=O)=O)cc1	.	-4[16.7 µM]	.	.	.
O=C(O)c1ccccc1Sc1ncnc2sc3c(c12)CCC3	.	.	-3	65*	-7
O=C(NCCCN1CCCC1=O)c1cc2c(s1)CCCCC2	.	-9	-2	80*	-1
CCCc1cc(=O)oc2c3c(cc(OCC(=O)N4CCC[C@H]4C(=O)O)c12)OC(C)(C)CC3	0	-1	-8	43*	0
CC(C)CC#Cc1cnc2c(c1)C(=O)N([C@@H](C)CO)C[C@@H](C)[C@@H](CN(C)C(=O)CCN1CCCCC1)O2	.	1[16.7 µM]	.	.	.
CCC1(C)CC2(CCCN(CCC(O)(c3ccccc3)c3ccccc3)C2)CCO1 (configuration not stated)	-2	.	1	.	-1
CC(=O)NC(CC(=O)N(C)C1CCCCC1)c1ccccc1 (configuration not stated)	2	6	-4	-2	-1
CCC(=O)Nc1nc2ccccc2n1Cc1ccc(C)cc1	0	4	-7	0	-1
CN1C=CC=C/C1=C1\SC(=S)N(c2ccccc2)C1=O	0	-27	-9	-3	0
CC1(C)CC2(CCCN(CC(O)(c3ccccc3)c3ccccc3)C2)CCO1 (configuration not stated)	0	-13	0	86*	1
COc1cc(/C=C2/SC(=S)N(CC(=O)O)C2=O)ccc1OC(=O)c1ccco1	-1	-5	-2	-6	-8
O=C(C[C@H]1CC[C@@H]2[C@H](COC[C@@H](O)CN2C(=O)c2cccnc2)O1)NCc1ccc(-c2ccccc2)cc1	.	-2[16.7 µM]	.	.	.
COc1ccc(S(=O)(=O)NCCSC(C)(C)C)c(Cl)c1Cl	-2	253*	1	-6	-1
O=C(Nc1ccnn1C1CCN(C2CCC2)CC1)c1ccccc1	0	-6	1	69*	1
C=CCNc1oc(-c2ccco2)nc1S(=O)(=O)c1ccccc1	-1	.	-8	.	1
C[C@H]1CN([C@@H](C)CO)S(=O)(=O)c2ccc(-c3cccc(F)c3)cc2O[C@H]1CN(C)CC1CC1	.	-2[16.7 µM]	.	.	.
O=C(CN1CCC(n2nnc3cc(C(F)(F)F)ccc32)CC1)Nc1ccc2c(c1)CCC2	1	2	0	-2	0
SMILES	CAL PDZ FP-1	miR122 inh	Keap1 Nrf2 FP	CAL PDZ FP-2	C-LANA FP
Cc1csc(SCC(=O)Nc2ccc3[nH]c(=O)[nH]c3c2)n1	0	-3	-5	106*	1
O=C(NCCCn1ccnc1)c1cccc(S(=O)(=O)Nc2ccc(Br)cc2)c1	-2	72	-4	-3	1
COc1ccc(C2C(C(=O)c3ccco3)=C(O)C(=O)N2CC2CCCO2)cc1OC (configuration not stated)	0	3	-4	52*	-1
CCCCn1cnc2c(SCCc3ccccc3)nc(N)nc21	-1	-4	-2	-4	4
COc1ccc(-c2nnc(SCC(=O)O)n2Cc2ccccc2)cc1	0	-8	1	57*	-4
C[C@H]1CN([C@@H](C)CO)C(=O)c2cc(N(C)C)ccc2O[C@H]1CN(C)Cc1ccc(C(=O)Nc2ccccc2N)cc1	.	120*[16.7 µM]	.	.	.

Screens (PubChem BioAssay)
